Published values gathered from unrelated publications.
Compare with care: the assays were run in different laboratories. pEC50, pIC50: −log10 of the molar value.

`CC(=O)Nc1cccc(-n2c(=O)n(C3CC3)c(=O)c3c(Nc4ccc(I)cc4F)n(C)c(=O)c(C)c32)c1` gave a viability of 80.5% (SW1417; cell growth or viability, resazurin; 1.56 nM, 72 h).
For `CN1CCN(S(=O)(=O)c2ccc(-c3ccc4c(Nc5ccc(Cl)cn5)ccnc4c3)cc2)CC1`, the pEC50 was 6.60 (Plasmodium falciparum; parasite growth; D6; drug-resistant strain, blood stage).
`CCN(CC)CCCC(C)Nc1ccnc2cc(Cl)ccc12` (stereo not shown) gave an IC50 of 0.01 µg/mL (Plasmodium falciparum; parasite growth; D6; 72 h, blood stage).
`CCn1cc(-c2nc(C)no2)c(=O)c2cc(F)c(N3CCC(C)CC3)cc21` has a pEC50 of 7.72 (Plasmodium falciparum; parasite growth; 3D7; 72 h, blood stage).
With `CS(=O)(=O)c1ccc2c(c1)C(=O)CCc1ccccc1C(=O)N2` the pIC50 was less than 3.52 (L6; cell growth or viability).
For `CCn1cc(-c2ccccn2)c(=O)c2cc(F)c(N3CCC(C)CC3)cc21`, the pEC50 was less than 5.00 (Plasmodium falciparum; parasite growth; 3D7; 72 h, blood stage).
With `CN1CCN(c2nsnc2-c2ccc3c(Nc4ccc(OCc5cccc(F)c5)c(Cl)c4)ccnc3c2)CC1` the pEC50 was 7.00 (Plasmodium falciparum; parasite growth; D6; drug-resistant strain, blood stage).
`O=C1Nc2ccccc2C(=O)CCc2ccccc21` gave a pIC50 of 4.28 (L6; cell growth or viability).
`CN1CCN(S(=O)(=O)c2ccc(-c3ccc4c(Nc5ccc(C(F)(F)F)nc5)ccnc4c3)cc2)CC1` gave a pEC50 of 6.80 (Plasmodium falciparum; parasite growth; D6; drug-resistant strain, blood stage).
With `CCn1cc(-c2nc(C)no2)c(=O)c2cc(F)c(N3CCC4(CC3)CC4)cc21` the pEC50 was 6.01 (Plasmodium falciparum; parasite growth; 3D7; 72 h, blood stage).
`COc1ccc(Nc2ccnc3cc(-c4cn[nH]c4)ccc23)cc1Cl` has a pEC50 of 6.60 (Plasmodium falciparum; parasite growth; D6; drug-resistant strain, blood stage).
The pEC50 of `O=C1C(O)=C([C@H]2CC[C@H](c3ccc(Cl)cc3)CC2)C(=O)c2ccccc21` is reported as 8.80 (Plasmodium falciparum; parasite growth; 3D7; blood stage).
For `O=C1Nc2ccccc2C(=O)CCc2ccc(O)cc21`, the pIC50 was 3.70 (L6; cell growth or viability).
